In assay [1] the target is GABA-A receptor; anion channel. Briefly: In vitro inhibitory concentration of compound against benzodiazepine receptor from rat cerebral cortex using [3H]- flunitrazepam was evaluated. Format: tissue-based. The gist of the method: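 Rat cerebral cortex membranes prepared in 50 mM Tris-citrate, pH 7.4, washed three times. About 0.1 mg protein incubated with [3H]flunitrazepam (~1 nM final) and NaCl at 0-4 °C for 60 min. Bound ligand collected by GF/B filtration. IC50 taken from at least six inhibitor concentrations. Mean ± SEM of at least three determinations.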

Assay [2] concerns the target T1, GABA-A receptor; anion channel (Mus musculus) (UniProt Q8BHJ7+P26048+Q8QZW7+P50571+Q9R0Y8+P22723+A2AMW3+P62812+Q9JLF1+P26049+P22933+Q9D6F4+P63080+P27681+P16305). As to the kind of experiment: In vivo activity against GABA-A benzodiazepine receptor in mice. Type of assay: functional, organism-based. More on the design: unit not given here. The gist of the method: (§1)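 Adult male NIH/Swiss mice, groups of three to eight, given graded ip doses in diluted Emulphor/saline (1:9). Muscle relaxation tested on a wire at 12 min. PTZ given at 15 min: 80 mg/kg to test anticonvulsant action, 40 mg/kg to test proconvulsant action.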

The target in assay [3] is T1, GABA-A receptor; anion channel (Mus musculus). As to the kind of experiment: In vivo activity of compound was evaluated against benzodiazepine receptor in mice. Type of assay: functional, organism-based. The method in brief:
as §1

The species entered for assay [4] is Mus musculus. As to the kind of experiment: Compound was tested for myorelaxant effect in mice. Type of assay: functional. The method in brief: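 Male NIH/Swiss mice, 25-30 g, groups of three to eight, dosed ip with graded amounts in diluted Emulphor/saline (1:9) or vehicle. At 12 min, mice were hung by the forepaws on a 1.5-mm wire 60 cm above the bench. Three falls within 1 min counted as muscle relaxation. ED50 derived from the dose-response.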

For assay [5], the species on record is Mus musculus. As to the kind of experiment: Compound was tested for anticonvulsant effect in mice. Type of assay: functional. The method in brief:
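Male NIH/Swiss mice, 25-30 g, groups of three to eight, given graded ip doses in diluted Emulphor/saline (1:9) or vehicle. PTZ 80 mg/kg injected 15 min after dosing. Protection from PTZ-induced convulsions scored. ED50 derived from the dose-response.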

The structures appear in SMILES notation.

As a reminder, the IC50 is the midpoint of a concentration-inhibition curve. With `CCOC(=O)c1ncc2[nH]c3ccc(OCc4ccccc4)cc3c2c1COC`, the IC50 in assay [1] came to 5 nM. Take `O=C1CN=C(c2ccccc2)c2cc(Cl)cc(Cl)c2N1`: the Activity in assay [2] came to 8. `O=C1CN=C(c2ccccc2)c2ccc3ccccc3c2N1` registered an IC50 in assay [1] of more than 1000 nM. Still for that read-out and setting: next, `CN1C(=O)CN=C(c2ccccc2)c2c1ccc1ccccc21`: more than 1000 nM. In assay [2], `Cc1cc2c(cc1C)C(c1ccccc1)=NCC(=O)N2` registered an Activity of 132. Take `CN1C(=O)CN=C(c2ccccc2)c2cc(Cl)c(Cl)cc21`: in assay [1], half-maximal inhibition (IC50) was put at 40 nM. Besides, the Activity result in assay [3] was “Weak activity”. As for `CN1C(=O)CN=C(c2ccccc2F)c2c(Cl)cccc21`, in assay [1], the IC50 was found to be 150 nM. In addition, the Activity in assay [3] came out at 0. The term ED50 denotes the dose that gives a 50% effect, or the effect in half of the subjects. With `CN1C(=O)CN=C(c2ccccc2F)c2cc3ccccc3cc21`, the ED50 in the assay filed under Mus musculus [4] and in the assay filed under Mus musculus [5] was 15 mg/kg throughout. Moreover, the IC50 in assay [1] is 55 nM.

In assay [1], `CN1C(=O)CN=C(c2ccccc2)c2ccc3ccccc3c21` gave an IC50 of more than 1000 nM. In assay [2], `Cc1cc([N+](=O)[O-])cc2c1NC(=O)CN=C2c1ccccc1` yielded an Activity of 8.12. As for `CN1C(=O)CN=C(c2ccccc2)c2cc(Cl)ccc21`, the Activity in assay [3] stood at 1.39.

`O=C1CN=C(c2ccccc2F)c2cc(Cl)c(Cl)cc2N1`: the IC50 in assay [1] was determined as 3.6 nM. Molecule `Cc1cc(C)c2c(c1)C(c1ccccc1)=NCC(=O)N2` registered an Activity in assay [2] of 792. With `CN1C(=O)CN=C(c2ccccc2F)c2ccc3ccccc3c21`, the IC50 in assay [1] worked out at 260 nM.

In assay [1], `CN1C(=O)CN=C(c2ccccc2)c2cc3ccccc3cc21` registered an IC50 of more than 1000 nM. Consider `O=C1CN=C(c2ccccc2)c2c(Cl)cccc2N1`, for which 320 nM corresponded to half-maximal inhibition in assay [1] (IC50). In assay [3], this molecule had an Activity of 0. `O=C1CN=C(c2ccccc2)c2c(ccc3ccccc23)N1`: the IC50 in assay [1] was more than 1000 nM.

In assay [1], `Cc1cc2c(cc1Cl)NC(=O)CN=C2c1ccccc1F` came in with an IC50 of 14 nM. The Activity in assay [3] came to 0. For `C=Cc1ccc2c(c1)C(c1ccccc1)=NCC(=O)N2`, in that order: 24 nM and “Weak activity”. For `O=C1CN=C(c2ccccc2F)c2cc3ccccc3cc2N1`, the IC50 in assay [1] was more than 1000 nM. On the same count and under the same terms, next, `O=C1CN=C(c2ccccc2F)c2ccc3ccccc3c2N1`: 120 nM; `O=C1CN=C(c2ccccc2)c2cc3ccccc3cc2N1`: 400 nM. In assay [2], `O=C1CN=C(c2ccccc2)c2cc(-c3ccccc3)ccc2N1` returned an Activity of 781. For `CN1C(=O)CN=C(c2ccccc2F)c2c1ccc1ccccc21`, the IC50 in assay [1] was more than 1000 nM.

`O=C1CN=C(c2ccccc2F)c2c(ccc3ccccc23)N1` registered an IC50 in assay [1] of more than 1000 nM.
